Published values from different studies.
Lines come from different studies, so protocols differ.
Target: Rho-associated protein kinase 1 (ROCK1, Homo sapiens, UniProt Q13464)

Compound | observed | mode | technique | cell line | concentration | endpoint | result
Cc1cnc(NC2CCOCC2)nc1-n1cnc(C(=O)NC(CN)c2cc(F)cc(Cl)c2)c1 (centres unmarked) | enzyme activity | inhibitor | radiometric |  | 1 µM | remaining activity | 62%
c1ccc(N2CCN(Cc3nc4ccccc4[nH]3)CC2)nc1 | binding |  | competition with immobilised ligand |  | 1 µM | remaining binding | 100%
N#CCCc1ccc2c(c1)-c1[nH]c3ccc([N+](=O)[O-])cc3c1CC(=O)N2 | cell-free assay |  |  |  | 0.5 µM | remaining signal | 38.9%
CN(C)c1ncnc(-c2ccc3nc(Nc4cc(CN5CCN(C(=O)CC(F)(F)F)CC5)ccn4)[nH]c3c2)c1Cl | cell-free assay |  | competition with immobilised ligand |  | 1 µM | remaining binding | 100%
O=C(Nc1cnn(-c2csc(C(=O)NC3COC3)c2)c1)Nc1ccccc1Cl | enzyme activity | inhibitor |  |  | 5 µM | remaining activity | 109%
C[C@@H](N)[C@H]1CC[C@H](C(=O)Nc2ccncc2)CC1 | cell-free assay |  |  |  | 0.5 µM | remaining signal | 31.5%
CC/C(=N\NC(=O)NCc1cccc(O)c1)c1ccc(O)c(C)c1O | enzyme activity | inhibitor |  |  | 0.1 µM | inhibition | 65.5%
CCN(CC)CCNC(=O)c1c(C)[nH]c(/C=C2\C(=O)Nc3ccc(F)cc32)c1C | enzyme activity | inhibitor |  |  | 0.3 µM | inhibition | 6%
C[S+]([O-])c1ccc(-c2nc(-c3ccncc3)c(-c3ccc(F)cc3)[nH]2)cc1 (centres unmarked) | cell-free assay |  |  |  | 0.5 µM | remaining signal | 102%
CN(c1ccnc(CNc2nc(Nc3ccc4c(c3)CC(=O)N4)ncc2C(F)(F)F)n1)S(C)(=O)=O | cell-free assay |  | competition with immobilised ligand |  | 1 µM | remaining binding | 49%
CC(C)(C)c1nc(-c2cccc(NS(=O)(=O)c3c(F)cccc3F)c2F)c(-c2ccnc(N)n2)s1 | enzyme activity | inhibitor | radiometric |  | 1 µM | remaining activity | 104%
Cn1cncc1C1=CN(c2ncnc3[nH]cnc23)CCS1 | enzyme activity | inhibitor | radiometric |  | 2 µM | inhibition | 88.6%
O=C(Nc1cnn(-c2csc(C(=O)NC3COC3)c2)c1)Nc1c(F)cccc1Cl | enzyme activity | inhibitor |  |  | 5 µM | remaining activity | 78.2%
Nc1ncnc2occ(-c3ccc(NC(=O)Nc4cc(C(F)(F)F)ccc4F)cc3)c12 | cell-free assay | inhibitor |  |  | 20 µM | remaining signal | 0.1%
Cc1ccc(NC(=O)c2ccc(C)c(C(F)(F)F)c2)cc1C#Cc1nn(C2CCC(O)CC2)c2ncnc(N)c12 (centres unmarked) | cell-free assay |  |  |  | 10 µM | remaining signal | 126%
CN1CCN(c2cnc3c(C4CCN(C(=O)c5ccc(OC(F)(F)F)cc5N)CC4)ncnc3c2)CC1 | cell-free assay |  | competition with immobilised ligand |  | 1 µM | remaining binding | 100%
Cc1ccc(Nc2nccc(N(C)c3ccc4c(C)n(C)nc4c3)n2)cc1S(N)(=O)=O | enzyme activity | inhibitor |  |  | 10 µM | inhibition | 18%
CN(C)C1CCN(CC#Cc2nn(C3CCCC3)c3nc(NCc4ccccc4)ncc23)C1 (centres unmarked) | enzyme activity | inhibitor | FRET |  | 1 µM | inhibition | -1%
CCN(CC)c1ccc(C2=NNC(=O)CC2C)cc1[N+](=O)[O-] (centres unmarked) | enzyme activity | inhibitor |  |  | 10 µM | remaining activity | 109%
CN(C)C(=O)Cn1cc(-c2nc(C3(c4ccc(-c5cnc(N)nc5)cc4)CC3)no2)cn1 | cell-free assay |  | competition with immobilised ligand |  | 1 µM | remaining binding | 83%
COc1cc2ncnc(Nc3ccc(Oc4ccccc4)cc3C)c2cc1OC | enzyme activity | inhibitor |  |  | 1 µM | inhibition | 1%
Cc1ccc(C(=O)Nc2ccc(CN3CCN(C)CC3)c(C(F)(F)F)c2)cc1C#Cc1cnc2cccnn12 | enzyme activity | inhibitor |  |  | 23.5 nM | remaining activity | 79%
CNC(=O)c1cc(Oc2ccc(NC(=O)Nc3ccc(Cl)c(C(F)(F)F)c3)cc2)ccn1 | enzyme activity | inhibitor |  |  | 10 µM | inhibition | 8%
COc1ccc2c(c1)O[C@@H](c1ccc(OC)c(OC)c1)C[C@H]2NC(=O)C1(c2ccc3c(c2)OC(F)(F)O3)CC1 | cell-free assay |  | competition with immobilised ligand |  | 1 µM | remaining binding | 89%
COc1cc(Cl)c(C(=O)N[C@@H](CN[C@H]2CC[C@@H](N)CC2)Cc2ccc(C#N)cc2)cc1-c1ccc(CN[C@H](C)c2ccc(C)cc2)o1 | enzyme activity | inhibitor |  |  | 1 µM | remaining activity | 105%
COc1cc(-c2cn(C3CCc4ccccc4N(CC(F)(F)F)C3=O)nn2)ccc1-n1ccc(C)n1 (centres unmarked) | cell-free assay |  | competition with immobilised ligand |  | 1 µM | remaining binding | 100%
CNc1cc(Oc2cc(C(=O)Nc3cc(N4CCN(C)CC4)cc(C(F)(F)F)c3)ccc2C)ncn1 | target engagement in cells | inhibitor | chemoproteomics | Huh-7 | 1 µM | inhibition | -28.8%
Cc1c[nH]c2nccc(Oc3c(F)cc(Nc4cc(Cl)nc(N)n4)cc3F)c12 | cell-free assay |  | competition with immobilised ligand |  | 0.1 µM | remaining binding | 0.6%
c1ccc(CNc2nc(N3CCOc4ccccc43)nc3c2CCCC3)cc1 | target engagement in cells | inhibitor | chemoproteomics |  | 20 mM | inhibition | 3.9%
